Data set [1] has as its system Mus musculus. As to the kind of experiment: Antidepressant activity in Kunming mouse assessed as decrease in immobility time at 20 mg/kg, po by tail suspension test. Type of data set: functional, organism-based. The procedure, abridged:
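Male Kunming mice (18–20 g), dosed orally and tested acoustically and visually isolated. Each was suspended 50 cm above a wooden box by tape placed about 1 cm from the tail tip for 6 min. Immobility (s) over the last 4 min was recorded automatically by video tracking; n = 10, mean ± SEM vs vehicle.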

Data set [2] in a line: Drug level in Sprague-Dawley rat urine treated with Magnolol-4'-O-beta-D-glucopyranoside at 100 mg/kg, po by UPLC-IT-TOF-MS analysis. Type of data set: ADME, organism-based. To be noted: in vivo. The procedure, abridged: (§1)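 Rats (n = 6) housed in metabolic cages received 100.0 mg/kg orally; controls received 0.5% CMC-Na. Plasma, urine and faeces were collected and analyzed by LC-IT-TOF-MS on a C18 column at 30 °C. Gradient 5–100% acetonitrile with 0.05% formic acid over 18 min at 0.2 mL/min; positive and negative ion MS/MS.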

A short description of data set [3]: Drug level in Sprague-Dawley rat feces treated with Magnolol-4'-O-beta-D-glucopyranoside at 100 mg/kg, po by UPLC-IT-TOF-MS analysis. It counts as ADME, organism-based. To be noted: in vivo. In short, it runs like this:
as §1

Data set [4] can be described thus: Retention time of the compound by UPLC-IT-TOF-MS analysis. It counts as physicochemical. The procedure, abridged:
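Retention on C18 column (100 × 2.1 mm, 1.8 µm) at 30 °C; mobile phase A 0.05% formic acid in water, B 0.05% formic acid in acetonitrile, 0.2 mL/min, linear 5–100% B over 0–18.0 min; IT-TOF-MS detection in positive and negative modes.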

Data set [5] in a line: Drug level in Sprague-Dawley rat plasma treated with Magnolol-4'-O-beta-D-glucopyranoside at 100 mg/kg, po by UPLC-IT-TOF-MS analysis. Type of data set: ADME, organism-based. To be noted: in vivo. In short, it runs like this: as §1
In data set [6] the target is T1, Melatonin receptor type 1B (Homo sapiens) (UniProt P49286).
T1 sequence (whole entry): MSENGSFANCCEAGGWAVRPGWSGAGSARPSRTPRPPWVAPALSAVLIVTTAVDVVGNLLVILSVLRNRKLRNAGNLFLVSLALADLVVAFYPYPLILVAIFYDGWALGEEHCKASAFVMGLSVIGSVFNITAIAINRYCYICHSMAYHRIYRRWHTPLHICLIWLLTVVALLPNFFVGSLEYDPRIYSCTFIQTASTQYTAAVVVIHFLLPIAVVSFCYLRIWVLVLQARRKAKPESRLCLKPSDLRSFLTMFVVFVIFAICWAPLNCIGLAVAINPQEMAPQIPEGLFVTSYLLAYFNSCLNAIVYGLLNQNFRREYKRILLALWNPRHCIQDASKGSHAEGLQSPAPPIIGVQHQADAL
Description: Agonist activity at human MT2 receptor expressed in HEK293 cells at 1 mM after 24 hrs by Fluo-8 dye-based calcium assay relative to control. Type of data set: functional, cell-based. The procedure, abridged: (§2)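 Fluo-8 calcium assay in HEK293 cells stably expressing human MT1 or MT2, seeded 4×10^4/well and incubated 24 h. Compounds tested at 1.00 mM, agomelatine positive control at 3.33 µM; fluorescence at ex 485/em 525 nm. Agonism expressed as mean ± SD, n = 3.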

Data set [7] deals with T1, Melatonin receptor type 1B (Homo sapiens). Description: Potency index, ratio of compound effect to magnolol effect for human MT2 receptor. Type of data set: functional.
The target in data set [8] is Melatonin receptor type 1A (Homo sapiens, UniProt P48039). As to the kind of experiment: Agonist activity at human MT1 receptor expressed in HEK293 cells at 1 mM after 24 hrs by Fluo-8 dye-based calcium assay relative to control. It counts as functional, cell-based. The procedure, abridged:
as §2

Data set [9] concerns Mus musculus. Description: Antidepressant activity in Kunming mouse assessed as decrease in immobility duration at 20 mg/kg, po by forced swim test. It counts as functional, organism-based. In short, it runs like this:
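Male Kunming mice (18–20 g), group-housed at 22 ± 2 °C on a 12 h light/dark cycle, dosed orally. Each mouse was placed in a glass cylinder (25 cm high, 15 cm diameter) holding 10 cm of water at 25 ± 1 °C and made to swim for 6 min. Immobility over the last 4 min was scored automatically by video tracking; n = 10, mean ± SEM vs vehicle.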

Experimental findings from ChEMBL document CHEMBL4270555, “Synthesis and biological evaluation of magnolol derivatives as melatonergic receptor agonists with potential use in depression” (Eur J Med Chem, 2018) are described below.

Active and inactive are the calls of the source. The calls are words filed in the database; no cut-off is given here.

Chain of Melatonin receptor type 1A (P48039 whole entry): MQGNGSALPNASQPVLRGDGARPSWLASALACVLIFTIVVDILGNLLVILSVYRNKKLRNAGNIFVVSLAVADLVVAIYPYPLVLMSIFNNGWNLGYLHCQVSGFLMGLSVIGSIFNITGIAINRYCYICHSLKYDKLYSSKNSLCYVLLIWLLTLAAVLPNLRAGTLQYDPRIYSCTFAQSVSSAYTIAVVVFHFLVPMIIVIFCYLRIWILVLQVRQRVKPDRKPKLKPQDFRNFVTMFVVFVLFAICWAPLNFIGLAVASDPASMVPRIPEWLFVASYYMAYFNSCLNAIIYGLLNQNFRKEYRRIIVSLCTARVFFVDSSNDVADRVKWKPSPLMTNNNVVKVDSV

As for `COc1ccc2cccc(CCNC(C)=O)c2c1`, the outcome in the data set with Mus musculus [1] was Active.
For the molecule `C=CCc1ccc(OC)c(-c2cc(CC=C)ccc2O[C@@H]2O[C@H](CO)[C@@H](O)[C@H](O)[C@H]2O)c1`, the Drug metabolism result in data set [2], in [3] and in data set [5] was “Metabolite_Detected” each time. The molecule also showed a Retention_time in data set [4] of 11.32 min.
Regarding `C=CCc1ccc(O)c(-c2cc(CC=C)ccc2O[C@@H]2O[C@H](CO)[C@@H](OC(C)=O)[C@H](OC(C)=O)[C@H]2O)c1`, the Activity in data set [6] came to 89%; in data set [8], 31%. Further, in data set [7], the Ratio was 3.5 to 4.5.
On to `CNCCC(Oc1ccc(C(F)(F)F)cc1)c1ccccc1` (stereo not given), for which the result in the data set on Mus musculus [1] and with Mus musculus [9] was Active.
